Reference: PMC8511081 (European journal of medicinal chemistry, 2021)
“Also recorded” adds a separate entry of the source.

Columns and labels:
sGC [1] = target: T1, sGC (Homo sapiens, UniProt Q02153); assay type: biochemical; settings: 100 μM screening on Fe2+-sGC and Fe3+-sGC (Fig. 2)
T1 sequence (Q02153 1-619): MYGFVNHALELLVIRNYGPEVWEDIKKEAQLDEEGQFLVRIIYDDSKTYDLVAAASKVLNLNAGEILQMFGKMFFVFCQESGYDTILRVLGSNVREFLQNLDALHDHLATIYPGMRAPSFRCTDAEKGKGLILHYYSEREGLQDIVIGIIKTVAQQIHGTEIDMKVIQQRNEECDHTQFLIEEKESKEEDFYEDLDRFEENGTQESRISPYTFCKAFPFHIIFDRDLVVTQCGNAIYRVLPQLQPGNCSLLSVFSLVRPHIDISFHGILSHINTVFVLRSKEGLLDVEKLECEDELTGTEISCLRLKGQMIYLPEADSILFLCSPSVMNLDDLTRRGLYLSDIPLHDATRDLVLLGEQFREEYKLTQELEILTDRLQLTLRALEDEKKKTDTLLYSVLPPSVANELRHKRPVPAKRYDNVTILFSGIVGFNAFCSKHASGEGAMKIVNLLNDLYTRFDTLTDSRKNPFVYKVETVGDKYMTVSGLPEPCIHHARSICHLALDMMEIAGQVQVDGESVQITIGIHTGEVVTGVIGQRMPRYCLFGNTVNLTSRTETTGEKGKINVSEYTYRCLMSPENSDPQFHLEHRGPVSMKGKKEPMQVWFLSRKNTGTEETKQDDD
T1 sequence (Q02108 1-690 partner): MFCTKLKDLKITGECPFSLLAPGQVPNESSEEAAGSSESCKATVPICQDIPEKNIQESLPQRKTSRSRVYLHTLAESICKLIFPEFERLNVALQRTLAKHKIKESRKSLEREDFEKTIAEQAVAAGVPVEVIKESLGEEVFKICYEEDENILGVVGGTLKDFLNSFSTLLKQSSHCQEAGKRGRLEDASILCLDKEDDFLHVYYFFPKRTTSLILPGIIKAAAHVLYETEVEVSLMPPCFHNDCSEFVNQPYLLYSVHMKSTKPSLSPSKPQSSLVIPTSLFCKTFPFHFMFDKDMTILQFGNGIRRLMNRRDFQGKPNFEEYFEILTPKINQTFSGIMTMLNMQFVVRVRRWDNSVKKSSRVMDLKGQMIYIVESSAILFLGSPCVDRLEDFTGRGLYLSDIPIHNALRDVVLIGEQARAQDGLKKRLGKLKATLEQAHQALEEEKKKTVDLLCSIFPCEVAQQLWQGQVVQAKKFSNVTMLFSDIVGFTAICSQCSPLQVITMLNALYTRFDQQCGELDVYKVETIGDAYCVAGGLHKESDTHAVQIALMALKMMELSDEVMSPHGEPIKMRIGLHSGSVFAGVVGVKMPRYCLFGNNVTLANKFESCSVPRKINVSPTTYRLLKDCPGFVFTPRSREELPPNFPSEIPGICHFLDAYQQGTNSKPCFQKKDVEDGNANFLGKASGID
Method in brief: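 Human α1/β1 sGC from Sf9 cells was purified on DEAE, Ni-agarose and gel filtration. The ferric form was made by adding 10 μM ODQ at pre-incubation. Then 15 min at 37 °C with 1 mM GTP/[α-32P]GTP; zinc carbonate stop; [32P]cGMP measured.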

[2] = target: T2, human sGC with ferric heme (Fe3+-sGC) (Homo sapiens, UniProt Q02153); test: cGMP-forming activity of purified sGC with ferric heme; assay type: biochemical; settings: for shape of the activation curve: dose-dependent activation of sGC with ferric heme, Fig. 3; for activation of Fe3+-sGC: 100 μM, Fig. 2B
T2 sequence (Q02153 1-619): T1 sequence (Q02153 1-619)
T2 sequence (Q02108 1-690 partner): T1 sequence (Q02108 1-690 partner)

[3] = target: T3, human sGC with ferrous heme (Fe2+-sGC) (Homo sapiens, UniProt Q02153); test: cGMP-forming activity of purified sGC with ferrous heme; assay type: biochemical; settings: 100 μM, Fig. 2A
T3 sequence (Q02153 1-619): T1 sequence (Q02153 1-619)
T3 sequence (Q02108 1-690 partner): T1 sequence (Q02108 1-690 partner)
Method in brief: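 Ferrous-heme human α1/β1 sGC, expressed in Sf9 cells and purified through DEAE, Ni-agarose and Superdex 200. Reaction started at 37 °C with 1 mM GTP/[α-32P]GTP (~100000 cpm) for 15 min. Stopped by zinc carbonate precipitation; [32P]cGMP formed.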

sGC [4] = settings: cited from earlier work

Row | SMILES | sGC activation (sGC [1]) | shape of the activation curve [2] | activation of Fe3+-sGC [2] | also measured
1 | Cc1ccc(C)c(OCC(=O)O)c1 [Compound 4a, 2-(2,5-dimethylphenoxy)acetic acid] | not conducive to sGC activation |  |  | 
2 | Cc1ccc(C)c(OCCCC(=O)O)c1 [Compound 4b, 4-(2,5-dimethylphenoxy)butanoic acid] | not conducive to sGC activation |  |  | 
3 | Cc1ccc(C)c(OCCCCC(=O)O)c1 [Compound 4c, 5-(2,5-dimethylphenoxy)pentanoic acid] | activated both Fe^2+-sGC and Fe^3+-sGC | typical S-shaped pattern |  | 
4 | Cc1ccc(C)c(OCCCCCC(=O)O)c1 [Compound 4d, 6-(2,5-dimethylphenoxy)hexanoic acid] | activated both Fe^2+-sGC and Fe^3+-sGC | typical S-shaped pattern | diminished | activation of Fe2+-sGC [3]: tolerated
5 | Cc1ccc(C)c(NCCCC(C)(C)C(=O)O)c1 [Compound 7a, 5-((2,5-dimethylphenyl)amino)-2,2-dimethylpentanoic acid] | activated both Fe^2+-sGC and Fe^3+-sGC | typical S-shaped pattern |  | 
6 | Cc1ccc(C(C)C)c(OCCCC(C)(C)C(=O)O)c1 [Compound 7c, 5-(2-isopropyl-5-methylphenoxy)-2,2-dimethylpentanoic acid] | activated both Fe^2+-sGC and Fe^3+-sGC; also recorded: well tolerated | bell-shaped curve |  | 
7 | O=C(O)CCCCCOc1ccccc1 [Compound 8b, 6-phenoxyhexanoic acid] | does not activate sGC |  |  | 
8 | Cc1ccc(C)c(N(CCCC(C)(C)C(=O)O)C(=O)CCC(=O)O)c1 [Compound 10d, 5-(3-carboxy-N-(2,5-dimethylphenyl)propanamido)-2,2-dimethylpentanoic acid] |  |  | weak, yet statistically significant activation | 
9 | Cc1ccc(C)c(N(CCCC(C)(C)C(=O)O)C(=O)CCCC(=O)O)c1 [Compound 10e, 5-(4-carboxy-N-(2,5-dimethylphenyl)butanamido)-2,2-dimethylpentanoic acid] |  |  | weak, yet statistically significant activation | 
10 | Cc1ccc(C)c(N(CCCC(C)(C)C(=O)O)C(=O)CCCCC(=O)O)c1 [Compound 10f, 6-((4-carboxy-4-methylpentyl)(2,5-dimethylphenyl)amino)-6-oxohexanoic acid] |  |  | weak, yet statistically significant activation | 
11 | Cc1ccc(C)c(N(CCCC(C)(C)C(=O)O)C(=O)CCCCC(=O)N(CCCC(C)(C)C(=O)O)c2cc(C)ccc2C)c1 [Compound 11, 5,5’-(adipoylbis((2,5-dimethylphenyl)azanediyl))bis(2,2-dimethyl-pentanoic acid)] | activated both Fe^2+-sGC and Fe^3+-sGC; also recorded: exhibited sGC activation | typical S-shaped pattern |  | 
12 | CCC(CCCOc1cc(C)ccc1C)C(=O)O (centres unmarked) [Compound 15a, 5-(2,5-dimethylphenoxy)-2-ethylpentanoic acid] |  |  | significantly hampered the activation | activation of Fe2+-sGC [3]: blocked the activation
13 | CCCCCCC(CCCOc1cc(C)ccc1C)C(=O)O (centres unmarked) [Compound 15b, 2-(3-(2,5-dimethylphenoxy)propyl)octanoic acid] | activated both Fe^2+-sGC and Fe^3+-sGC | bell-shaped curve |  | 
14 | O=C(O)CCCCN(CCc1ccccc1OCc1ccc(CCc2ccccc2)cc1)Cc1ccc(C(=O)O)cc1 [cinaciguat] |  |  |  | estimated EC50 (sGC [4]): low nanomolar range
